# N-glyco inh: N-linked glycosylation inhibition; D54 ERlucT glycosylation luciferase reporter, 24 h; percent of 100 nM tunicamycin response; reporter increase, % at 12.5 µM; actives 0.23% (n = 360,000); AID 588692;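 active = mean luciferase reporter signal, scaled so untreated is 0 and the glycosylation-blocking control 100, at or above a set limit in every replicate; inconclusive = mean reaches the limit but not every replicate does; inactive = mean below the limit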;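 also: luciferase carries N-glycosylation sites so blocking glycosylation raises the light; 0% = median of neutral control wells and 100% = median of 100 nM tunicamycin wells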
# Rtt109 Vps75: C. albicans Rtt109 histone acetyltransferase inhibition | Q5AAJ8 | purified Rtt109/Vps75, ThioGlo CoA-SH fluorescence, 4 h | inhibition, % at 34.9 µM | actives 0.16% (n = 330,000);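 active = inhibition of at least 50% in every replicate; inconclusive = best replicate reaches 50% inhibition but some replicates fall short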
# Target sequence (Q5AAJ8 whole entry, looked up): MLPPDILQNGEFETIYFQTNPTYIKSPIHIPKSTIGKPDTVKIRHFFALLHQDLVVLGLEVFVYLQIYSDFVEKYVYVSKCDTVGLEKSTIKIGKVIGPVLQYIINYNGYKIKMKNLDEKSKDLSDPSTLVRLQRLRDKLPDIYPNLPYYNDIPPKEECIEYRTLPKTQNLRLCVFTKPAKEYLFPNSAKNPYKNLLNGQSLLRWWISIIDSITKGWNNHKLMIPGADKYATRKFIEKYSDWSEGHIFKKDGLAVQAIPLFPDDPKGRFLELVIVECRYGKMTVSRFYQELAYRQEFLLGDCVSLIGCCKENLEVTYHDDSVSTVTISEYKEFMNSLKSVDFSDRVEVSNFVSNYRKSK
# PAX8 inh HTS: PAX8 transcriptional activity inhibition | AID 652154 | inhibition, % at 12.6 µM | RMG-I TPO-luciferase reporter, SteadyGlo, 24 h | actives 1.2% (n = 360,000);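 active = mean replicate inhibition at least 60% with every replicate also reaching 60%; inconclusive = only one of the two criteria is met; inactive = mean below 60% and not all replicates reaching 60%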;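 also: luciferase light reporting Pax8 driven TPO promoter activity; plate controls were median of neutral control wells for no effect and mitoxantrone controls for full effect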
# Env fusion inh: HIV envelope-mediated fusion inhibition | HeLa-JRFL Env/CEM21 cell fusion, luciferase | inhibition, % at 12.3 µM | actives 1.1% (n = 360,000);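 active = mean replicate inhibition score of at least 50 and every replicate individually at or above 50; inconclusive = only one of the two criteria met; inactive = mean below 50 and not all replicates reaching 50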;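 also: 0% = plate neutral controls and 100% = maraviroc near 300 nM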
# Arr AP2 block: human beta-arrestin and AP2 interaction inhibition. FITC-arrestin peptide / GST-AP2 beads, flow cytometry; AP2 beta2 appendage carries R879A mutation. inhibition, % at 10 µM. actives 0.31% (n = 340,000);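 active = inhibition above a set limit, near 3 SD of compounds lacking own fluorescence, cut at about 54% in these data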;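 also: plate controls were DMSO wells for no effect and 5 µM unlabelled arrestin peptide for full effect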
#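 System: GST-AP2 R879A glutathione beads. Medium: PBS with 0.05% Tween 20 and 0.1% BSA. Also added: FITC-arrestin peptide, 50 nM. Incubation: 12 min plus 1 h, RT. Measured by: high-throughput flow cytometry of beads, ex 488, em 535 nm. Evaluation: percent drop in bead-associated FITC signal.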
# PfHsp90 yeast 2: reduces growth (ATP signal) of yeast expressing P. falciparum Hsp90; S. cerevisiae expressing PfHsp90, BacTiter-Glo ATP, 48 h; yeast lacking PDR1 and PDR3 efflux regulators; inhibition, % at 9.4 µM; actives 0.32% (n = 310,000); AID 504621;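 active = every replicate shows inhibition above about 80%, whatever the replicate mean, limit read from the data; inconclusive = mean inhibition reaches the set limit but some replicate falls short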;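 also: 0% = DMSO neutral controls and 100% = 20 µM radicicol positive controls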
# * = called active by the depositor; ? = inconclusive; nt = not tested or not shown; [ ] = remark or other dose. Compounds with a hit are over-represented: about 2.3% of the library has one in this group of screens.
SMILES,N-glyco inh,Rtt109 Vps75,PAX8 inh HTS,Env fusion inh,Arr AP2 block,PfHsp90 yeast 2
CCCCn1c(N)c(N(CCC(C)C)C(=O)COC(=O)c2ccc([N+](=O)[O-])s2)c(=O)[nH]c1=O,2,4,91*,9,28,nt
CC(C)(C)c1nc(C(C)(C)C)c(Br)c(=O)[nH]1,-2,-1,-4,72*,-12,-24
O=C(NCCC1CCCCN1S(=O)(=O)c1ccccc1)C(=O)NCc1ccncc1 (centres undefined),-2,-3,68*,-13,-15,34
O=C(C1CCCC1)N1CCCCN2[C@@H](CO)[C@H](c3ccc(C#CC4(O)CCCC4)cc3)[C@@H]2C1,nt,nt,-16,nt,nt,nt
CCN(CC)S(=O)(=O)c1cccc(C(=O)N/N=C/c2cccc(O)c2O)c1,-7,-4,48,35,49,7
COc1ccccc1-c1ccc2c(c1)O[C@@H](CN(C)C)[C@@H](C)CN([C@@H](C)CO)S2(=O)=O,nt,nt,nt,8[16.7 µM],nt,nt
Cc1ccc(S(=O)(=O)N(C)C[C@@H]2OCCCC[C@H](C)Oc3ccc(NS(=O)(=O)c4ccccc4)cc3C(=O)N([C@H](C)CO)C[C@H]2C)cc1,nt,nt,72*,-44[16.7 µM],nt,nt
C[C@@H]1CCCCO[C@H](CN(C)Cc2ccc(C(F)(F)F)cc2)[C@@H](C)CN([C@@H](C)CO)C(=O)c2cc(NC(=O)Nc3ccc4c(c3)OCO4)ccc2O1,nt,nt,65*,22[16.7 µM],nt,nt
COc1cccc(C(=O)NCc2nnc(SCC(=O)Nc3nccs3)n2-c2cccc(C)c2)c1,-1,61*,nt,3,3,nt
CCOc1ccccc1N1CCN(C(=O)c2ccncc2)CC1,-2,51*,nt,-30,4,-19
CC(=O)Nc1ccc(-c2ccnc3c2CC(C(=O)NCCc2ccccc2)O3)cc1 (centres undefined),-3,nt,nt,-3,nt,nt
O=C1[C@@H]2Cc3c([nH]c4ccccc34)C(c3ccccc3)N2C(=O)CN1C1CC1 (some centres undefined),1,1,8,19,-11,13
O=C(CSc1nc2ccccc2c(=O)[nH]1)Nc1ccc(Br)cc1,1,-4,6,13,2,4
COc1ccc(NC(=O)N(C)C[C@H]2OCCCC[C@H](C)Oc3ccc(NC(=O)Nc4ccc(F)cc4)cc3C(=O)N([C@H](C)CO)C[C@@H]2C)cc1,nt,nt,-10,-7[16.7 µM],nt,nt
Cc1cccc(N2C(=O)C=CC2=O)c1,1,-2,8,-7,14,117*
Cc1cccc(S(=O)(=O)N2C[C@H](O)COC[C@H]3O[C@H](CC(=O)N4CCN(C)CC4)CC[C@@H]32)c1,nt,nt,4,nt,nt,nt
CCOC(=O)c1ccc(NC(=O)CCc2nc(-c3ccc(C)cc3)no2)cc1,-5,-7,23,-20,1,-6
CCOC(=O)c1c(C)cc2c(CO)n[nH]c(=O)c2c1C,-3,nt,-23,56*,nt,nt
CCN(CC)S(=O)(=O)c1ccc(NC(=O)Nc2cccc(C(F)(F)F)c2)cc1,-20,-9,nt,96*,27,10
Cc1ccc(S(=O)(=O)Nc2ccc3c(c2)CC(=O)N([C@@H](C)CO)C[C@H](C)[C@H](CN(C)C(=O)Nc2ccc(C(F)(F)F)cc2)O3)cc1,nt,nt,-18,1[16.7 µM],nt,nt
COc1cc(C#Cc2c(-c3cncn3C)n(C)c3ccc(-c4cc(OC)c(OC)c(OC)c4)cc23)cc(OC)c1,-3,-4,73*,34,23,12
COc1ccc([N+](=O)[O-])cc1NC(=O)COC(=O)c1ccccc1C(=O)c1ccccc1,-5,nt,nt,nt,-4,6
CS(=O)(=O)Nc1cccc2cccnc12,4,-6,nt,nt,5,-11
Cc1ccc(S(=O)(=O)N[C@@H]2CC[C@@H](CCNC(=O)c3ccc4c(c3)OCO4)O[C@H]2CO)cc1,nt,nt,-14,9[16.7 µM],nt,nt
CC(=O)Nc1ccccc1C(=O)C(=O)Nc1ccc(C)c(F)c1,0,10,69*,nt,-10,-5
C[C@H](CO)N1C[C@H](C)[C@@H](CN(C)C(=O)Cc2ccccc2)Oc2cc(C#Cc3ccccc3F)ccc2S1(=O)=O,nt,nt,74*,11[16.7 µM],nt,nt

# High-throughput results as filed in PubChem.
